Test results: ChEMBL document CHEMBL1152668, “Synthesis, reactivity and biological evaluation of novel halogenated tripentones” (Bioorg Med Chem, 2009)
The source made the active and inactive calls. The calls are words filed in the database; no cut-off is given here.

What was measured:
HL-60 = assay: Cytotoxicity against human HL60 cells at 0.05 to 1000 nM after 72 hrs by MTS assay; assay type: functional, cell-based
Method in brief: (§1)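 Cultured in RPMI medium under 5% CO2, then seeded in 96-well plates and treated 24 h later with DMSO solutions at 0.05 nM–1 µM, with 1% DMSO vehicle controls. After 72 h exposure, MTS incubated 3 h at 37 °C and absorbance read at 490 nm. Inhibition = (1 − OD490 treated/OD490 control)×100; IC50 from separate duplicate experiments.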

MRC5 = assay: Cytotoxicity against human MRC5 cells at 0.05 to 1000 nM after 72 hrs by MTS assay; assay type: cell-based; conditions: mrc5, 72 h, 1 µM
Method in brief: (§2)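 Cells maintained in D-MEM with 10% fetal calf serum, penicillin, streptomycin and fungizone under 5% CO2. Plated in 96-well plates and dosed 24 h later with compound in DMSO, 0.05 nM to 1 µM, with 1% DMSO vehicle controls. After 72 h, MTS added for 3 h at 37 °C and A490 read. Inhibition = (1 − OD treated/OD control)×100; IC50 from separate duplicates.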

KB [1] = assay: Growth inhibition of human KB cells at 1 uM after 72 hrs by MTS assay; assay type: functional; conditions: read-out: GI
HCT-116 = assay: Cytotoxicity against human HCT116 cells at 0.05 to 1000 nM after 72 hrs by MTS assay; assay type: functional, cell-based; method in brief: as §1
KB [2] = assay: Growth inhibition of human KB cells at 10 uM after 72 hrs by MTS assay; assay type: functional; conditions: read-out: GI
L1210 = assay: Cytotoxicity against mouse L1210 cells after 72 hrs by MTS assay; assay type: functional, cell-based; conditions: L1210, 72 h
HCT-15 = assay: Cytotoxicity against human HCT15 cells at 0.05 to 1000 nM after 72 hrs by MTS assay; assay type: functional, cell-based; method in brief: as §1
Vero = assay: Cytotoxicity against african green monkey Vero cells at 0.05 to 1000 nM after 72 hrs by MTS assay; assay type: cell-based; conditions: chlorocebus sabaeus, 1 µM; method in brief: as §2
MCF7 = assay: Cytotoxicity against human MCF7 cells at 0.05 to 1000 nM after 72 hrs by MTS assay; assay type: functional, cell-based; method in brief: as §1
KB [3] = assay: Cytotoxicity against human KB cells at 0.05 to 1000 nM after 72 hrs by MTS assay; assay type: functional, cell-based; method in brief: as §2

Row | Structure (SMILES) | inhibition of growth at 1 µM (KB [1]) [%] | inhibition of growth at 10 µM (KB [2]) [%] | IC50 (L1210) [nM] | further results
1 | COc1ccc(-c2csc3c2-n2cccc2C3=O)cc1O | 86 | 86 | 4 | Activity (HL-60): Active; Activity (MRC5): Non-toxic; Activity (HCT-116): Active; Activity (HCT-15): Active; Activity (Vero): Non-toxic; Activity (MCF7): Active; Activity (KB [3]): Active
2 | COc1ccc(-c2csc3c2-n2cc(-c4cc(OC)c(OC)c(OC)c4)cc2C3=O)cc1O | – | 35 | – | –
3 | COc1ccc(-c2csc3c2-n2cc(Br)cc2C3=O)cc1O | 94 | 94 | 17 | –
4 | COc1ccc(-c2csc3c2-n2cc(-c4ccc(OC)c(OC)c4)cc2C3=O)cc1O | 15 | 97 | – | –
5 | COC(=O)/C=C/c1cc2n(c1)-c1c(-c3ccc(OC)c(O)c3)csc1C2=O | 3 | 1 | – | –
6 | COc1ccc(-c2cc3n(c2)-c2c(-c4ccc(OC)c(O)c4)csc2C3=O)cc1O | 15 | 90 | – | –
7 | COc1ccc(-c2csc3c2-n2cc(-c4cccnc4)cc2C3=O)cc1O | 20 | 64 | – | –
8 | COc1ccc(-c2cc3n(c2)-c2c(-c4ccc(OC)c(O)c4)csc2C3=O)cc1 | 94 | 98 | 113 | –
